Published values gathered from unrelated publications.
Lines come from different studies, so protocols differ.
Target: Vascular endothelial growth factor receptor 2 (KDR, Homo sapiens, UniProt P35968)

CC(C)c1ccc(NC(=O)c2cccs2)c(-c2nc3ccccc3[nH]c2=O)c1 — activity vs control (enzyme activity; inhibitor; 1 µM): 25%
COc1ccc(NC(=O)c2c(Nc3ccccc3)sc(C#N)c2NC(=O)CNc2ccc(Cl)cc2)cc1 — remaining activity (enzyme activity; inhibitor; 10 nM): 98%
Cc1sc(C(=O)NC2COC2)cc1-n1cc(NC(=O)Nc2c(F)cccc2Cl)cn1 — remaining activity (enzyme activity; inhibitor; 10 µM): 88.2%
CCCCN(CCCC)C(=O)CN1C[C@H](c2cc(OC)c3c(c2)OCO3)[C@@H](C(=O)O)[C@@H]1CC(C)(C)CCC — remaining binding (cell-free assay; competition with immobilised ligand; 1 µM): 88.7%
CS(=O)(=O)Nc1cccc(-c2csc(NC(=O)CSc3nc4nccnc4c(=O)n3CCc3ccccc3)n2)c1 — inhibition (enzyme activity; inhibitor; 10 µM): 0%
COc1cc2ncnc(Nc3ccc(Oc4ccccc4)c(C)c3C)c2cc1OC — inhibition (enzyme activity; inhibitor; 1 µM): 16%
C[S+]([O-])c1ccc(-c2nc(-c3ccncc3)c(-c3ccc(F)cc3)[nH]2)cc1 (centres unmarked) — remaining signal (cell-free assay; 0.5 µM): 99.2%
CNc1cccc2cc(C(=O)Nc3ccc(C(=O)O)cc3)c(=O)[nH]c12 — inhibition (enzyme activity; inhibitor; 10 µM): 4.8%
c1nc2c(Nc3ccc4c(c3)OCCO4)nc(Nc3ccc4c(c3)OCCO4)nc2[nH]1 — activity vs control (enzyme activity; inhibitor; 10 µM): 11%
COc1ccc(-c2cnc3c(-c4ccsc4)cnn3c2)cc1 — remaining signal (cell-free assay; 0.5 µM): 79.8%
COc1ccc(C=NNC(=O)c2sc(Nc3ccccc3)c(C(=O)Nc3ccc(OC)cc3)c2NC(C)=O)cc1 — remaining activity (enzyme activity; inhibitor; 100 µM): 35.1%
CCC(=N\O)/C(C)=C/c1ccc(F)cc1 — remaining binding (cell-free assay; competition with immobilised ligand; 1 µM): 81%
Cc1[nH]c(/C=C2\C(=O)Nc3ccc(F)cc32)c(C)c1C(=O)N[C@H]1CCN(C(=O)N(C)C)C1 — remaining activity (enzyme activity; inhibitor; 1 µM): 9%
COc1ccc(NC(=O)c2c(Nc3ccccc3)sc(C#N)c2NC(=O)CNc2ccc(Br)cc2)cc1 — remaining activity (enzyme activity; inhibitor; 1 µM): 51.3%
Cc1ccc(NC(=O)c2ccc(C)c(C(F)(F)F)c2)cc1C#Cc1nn(C2CCC(O)CC2)c2ncnc(N)c12 (centres unmarked) — remaining signal (cell-free assay; 10 µM): 2%
O=C1NC(=O)c2cc(Nc3ccc(F)cc3)c(Nc3ccc(F)cc3)cc21 — remaining signal (cell-free assay; 0.5 µM): 97.9%
COc1ccc(NC(=O)c2c(Nc3ccccc3)sc(C(=O)NN=Cc3cc(OC)c(OC)c(OC)c3)c2NC(C)=O)cc1 — remaining activity (enzyme activity; inhibitor; 10 µM): 71.1%
CC(=O)N1CCC(c2ccc(C(=O)NC3=NCCN3)cc2C(F)(F)F)CC1 — remaining binding (cell-free assay; competition with immobilised ligand; 1 µM): 80%
N#CCCc1ccc2c(c1)-c1[nH]c3ccc([N+](=O)[O-])cc3c1CC(=O)N2 — remaining signal (cell-free assay; 0.5 µM): 75.5%
Cc1ccc(C(=O)Nc2ccc(CN3CCN(C)CC3)c(C(F)(F)F)c2)cc1C#Cc1cnc2cccnn12 — remaining signal (cell-free assay; 23.5 nM): 15%
COc1ccc(NC(=O)c2c(Nc3ccccc3)sc(C#N)c2NC(=O)CNc2ccc([N+](=O)[O-])cc2)cc1 — remaining activity (enzyme activity; inhibitor; 10 µM): 71.8%
Cn1nc(C(=O)NCc2ccc(C(=O)O)cc2)cc1-c1ccc2[nH]ccc2c1 — remaining binding (cell-free assay; competition with immobilised ligand; 0.1 µM): 85%
COc1ccc(NC(=O)c2c(Nc3ccccc3)sc(C(=O)NN=Cc3ccc(OC)c(O)c3)c2NC(C)=O)cc1 — remaining activity (enzyme activity; inhibitor; 0.1 µM): 83.2%
O=C(O)c1cc(-c2ccc(C3CCNCC3)cc2)c2ccc(-c3ccc(C(F)(F)F)cc3)cc2c1 — remaining binding (cell-free assay; competition with immobilised ligand; 1 µM): 100%
CN(C)C1CCN(CC#Cc2nn(C3CCCC3)c3nc(NCc4ccccc4)ncc23)C1 (centres unmarked) — inhibition (enzyme activity; inhibitor; FRET; 1 µM): 14%
CC(=O)Nc1c(C(C)=O)c(=O)n(C)c2nc(-c3ccc(Cl)cc3Cl)c(-c3ccc(Cl)cc3)cc12 — remaining binding (cell-free assay; competition with immobilised ligand; 1 µM): 94%
CNC(=O)c1c(C)oc2cc(Oc3ncnc4cc(OC)c(OC)cc34)ccc12 — inhibition (enzyme activity; inhibitor; 0.1 µM): 89.9%
COc1ccc(NC(=O)c2c(Nc3ccccc3)sc(C(=O)NN=Cc3ccc(Cl)cc3)c2NC(C)=O)cc1 — remaining activity (enzyme activity; inhibitor; 10 nM): 96.1%
COc1cc(-c2cn(C3CCc4ccccc4N(CC(F)(F)F)C3=O)nn2)ccc1-n1ccc(C)n1 (centres unmarked) — remaining binding (cell-free assay; competition with immobilised ligand; 1 µM): 79%
CC/C(=N\NC(=O)NCc1cccc(O)c1)c1ccc(O)c(C)c1O — inhibition (enzyme activity; inhibitor; 0.1 µM): 2.7%
COc1ccc(COc2ccc(Cc3cnc(N)nc3N)cc2OC)cc1 — remaining signal (cell-free assay; 0.5 µM): 109%
N#Cc1ccc(Nc2ccc3[nH]c(=O)[nH]c3c2)c(Cl)c1 — remaining binding (cell-free assay; competition with immobilised ligand; 1 µM): 99%
